# Results as given in PMC5896753 (ACS chemical biology, 2017).
# Experiments:
# Neu7 astrocytes [1] = test: cell-surface CS-E expression, immunostaining with CS-E-specific antibody; type: cell-based
# Method in brief: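 Neu7 astrocytes were treated with test compound, with chlorate as comparator. Cells were co-stained with a CS-E-specific antibody and the nuclear stain DAPI, and average anti-CS-E fluorescence per condition was quantified from images. Mean ± S.E.M. of three experiments, 20-100 cells per experiment.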
# Neu7 astrocytes [2] = test: disaccharide composition of secreted CSPGs; type: cell-based
# Chst15 [3] = target: T1, Chst15 (Homo sapiens, UniProt Q7LFX5); test: [35S]-labeling assay; type: biochemical; conditions: 25 μM of inhibitor; normalized to the inhibition by compound 19; three independent measurements
# T1 sequence (Q7LFX5 1-561): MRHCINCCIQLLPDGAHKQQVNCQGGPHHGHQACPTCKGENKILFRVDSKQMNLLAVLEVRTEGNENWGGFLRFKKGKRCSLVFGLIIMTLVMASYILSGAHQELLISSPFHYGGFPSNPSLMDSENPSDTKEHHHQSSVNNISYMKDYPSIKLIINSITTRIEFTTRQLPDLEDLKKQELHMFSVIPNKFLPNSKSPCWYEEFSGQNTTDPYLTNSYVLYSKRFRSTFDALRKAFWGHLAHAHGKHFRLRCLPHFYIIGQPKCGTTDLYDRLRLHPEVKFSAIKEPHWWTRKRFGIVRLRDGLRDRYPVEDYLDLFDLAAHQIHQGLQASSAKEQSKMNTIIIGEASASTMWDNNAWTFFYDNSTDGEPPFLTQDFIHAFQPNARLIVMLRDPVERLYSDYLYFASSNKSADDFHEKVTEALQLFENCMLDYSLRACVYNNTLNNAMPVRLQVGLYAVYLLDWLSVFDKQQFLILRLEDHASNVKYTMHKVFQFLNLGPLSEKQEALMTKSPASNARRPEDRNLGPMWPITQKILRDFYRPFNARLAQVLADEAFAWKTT
# Chst15 [4] = target: T1, Chst15; test: enzyme-coupled fluorescence assay; type: biochemical
# Sult1c1 = Sult1c1 counter-screen; type: biochemical; conditions: concentrations tested 3-100 μM
# Chst15 [5] = target: T1, Chst15; test: sulfotransferase specificity panel; type: biochemical
# [6] = target: T2, chondroitin 4-O-sulfotransferase Chst11 (Homo sapiens, UniProt Q9NPF2); test: sulfotransferase specificity panel; type: biochemical
# T2 sequence (Q9NPF2 1-352): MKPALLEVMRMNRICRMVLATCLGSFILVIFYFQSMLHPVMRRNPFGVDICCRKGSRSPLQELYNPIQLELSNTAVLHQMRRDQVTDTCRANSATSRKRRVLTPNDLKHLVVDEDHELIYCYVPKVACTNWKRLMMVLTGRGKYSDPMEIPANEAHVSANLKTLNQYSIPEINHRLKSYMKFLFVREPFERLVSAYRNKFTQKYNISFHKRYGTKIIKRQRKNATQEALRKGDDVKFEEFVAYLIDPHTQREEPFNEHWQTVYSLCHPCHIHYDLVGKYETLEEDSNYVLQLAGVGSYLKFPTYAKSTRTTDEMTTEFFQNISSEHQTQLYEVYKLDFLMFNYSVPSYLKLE
# [7] = target: T3, chondroitin 2-O-sulfotransferase Ust (Homo sapiens, UniProt Q9Y2C2); test: sulfotransferase specificity panel; type: biochemical
# T3 sequence (Q9Y2C2 1-406): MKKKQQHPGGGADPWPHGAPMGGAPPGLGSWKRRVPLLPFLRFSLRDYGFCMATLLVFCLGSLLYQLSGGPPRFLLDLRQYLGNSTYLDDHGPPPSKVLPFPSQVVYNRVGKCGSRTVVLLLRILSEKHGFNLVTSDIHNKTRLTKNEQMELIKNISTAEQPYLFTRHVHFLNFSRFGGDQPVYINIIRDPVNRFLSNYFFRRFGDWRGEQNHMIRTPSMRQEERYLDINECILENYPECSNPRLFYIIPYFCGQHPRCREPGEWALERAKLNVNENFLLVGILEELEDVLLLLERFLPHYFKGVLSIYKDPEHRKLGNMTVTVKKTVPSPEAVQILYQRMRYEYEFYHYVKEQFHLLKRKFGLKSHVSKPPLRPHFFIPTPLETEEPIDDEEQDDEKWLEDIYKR
# [8] = target: heparan 3-O-sulfotransferase Hs3st1 (Homo sapiens, UniProt O14792); test: sulfotransferase specificity panel; type: biochemical
# Sult1e1 = target: T4, Sult1e1 (Homo sapiens, UniProt P49888); test: sulfotransferase specificity panel; type: biochemical
# T4 sequence (P49888 1-294): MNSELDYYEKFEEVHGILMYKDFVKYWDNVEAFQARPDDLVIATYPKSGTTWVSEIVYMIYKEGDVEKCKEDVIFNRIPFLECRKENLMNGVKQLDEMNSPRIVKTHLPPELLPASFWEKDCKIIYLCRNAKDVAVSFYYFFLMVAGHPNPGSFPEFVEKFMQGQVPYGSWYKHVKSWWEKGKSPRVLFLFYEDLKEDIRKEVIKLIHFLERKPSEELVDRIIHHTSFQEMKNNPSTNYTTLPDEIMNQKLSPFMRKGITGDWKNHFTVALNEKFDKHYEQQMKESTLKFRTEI
# Sult2b1a = target: T5, Sult2b1a (Homo sapiens, UniProt O00204); test: sulfotransferase specificity panel; type: biochemical
# T5 sequence (O00204 1-350 isoform O00204-2): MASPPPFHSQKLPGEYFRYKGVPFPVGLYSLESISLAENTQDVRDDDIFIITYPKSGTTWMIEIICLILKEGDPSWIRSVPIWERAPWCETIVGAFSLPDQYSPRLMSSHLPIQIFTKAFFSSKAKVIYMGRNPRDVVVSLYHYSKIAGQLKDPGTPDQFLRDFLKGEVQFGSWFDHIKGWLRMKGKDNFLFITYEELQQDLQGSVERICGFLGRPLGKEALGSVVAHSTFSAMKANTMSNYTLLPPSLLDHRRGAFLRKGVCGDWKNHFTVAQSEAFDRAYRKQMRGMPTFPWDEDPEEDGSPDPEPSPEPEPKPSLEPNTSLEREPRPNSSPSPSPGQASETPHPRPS
# Sult2b1b = target: T6, Sult2b1b (Homo sapiens, UniProt O00204); test: sulfotransferase specificity panel; type: biochemical
# T6 sequence (O00204 1-365): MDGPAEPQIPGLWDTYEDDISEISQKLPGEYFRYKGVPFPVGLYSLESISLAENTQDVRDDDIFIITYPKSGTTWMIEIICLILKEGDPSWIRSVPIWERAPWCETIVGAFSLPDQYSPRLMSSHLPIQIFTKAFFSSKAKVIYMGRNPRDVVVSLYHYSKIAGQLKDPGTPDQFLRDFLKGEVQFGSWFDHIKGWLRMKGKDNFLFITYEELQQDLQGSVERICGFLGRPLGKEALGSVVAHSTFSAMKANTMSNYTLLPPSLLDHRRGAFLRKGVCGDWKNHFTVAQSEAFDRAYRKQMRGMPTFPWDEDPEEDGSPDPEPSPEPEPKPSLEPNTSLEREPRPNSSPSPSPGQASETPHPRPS
# Chst15 [9] = target: T1, Chst15; test: pre-incubation and ten-fold dilution experiments; type: biochemical
# NIH3T3 fibroblasts = test: CS-E expression in fibroblasts; type: cell-based
# DRG neurons = test: in vitro CSPG boundary assay; type: cell-based, rat; conditions: CSPGs from treated vs untreated Neu7 astrocytes
# Method in brief: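 Boundary assay: purified CSPGs from Neu7 astrocytes treated with or without test compound were mixed with Texas Red dye and spotted onto glass coverslips. DRG neurons were plated on the coverslips, and the percentage of neurites crossing the CSPG boundary was scored. Mean ± S.E.M. from five experiments, 20-40 cells each.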
# [10] = liver microsome stability; type: in vitro ADME; conditions: human
# [11] = liver microsome stability; type: in vitro ADME; conditions: mouse
# [12] = liver microsome stability; type: in vitro ADME; conditions: rat
# [13] = in vivo pharmacokinetics after intravenous injection; parameters: species or system rats; conditions: rat, 3 mg/kg
# [14] = high concentrations of sodium chlorate, compared to untreated cells
# Chain of heparan 3-O-sulfotransferase Hs3st1 (O14792 21-307): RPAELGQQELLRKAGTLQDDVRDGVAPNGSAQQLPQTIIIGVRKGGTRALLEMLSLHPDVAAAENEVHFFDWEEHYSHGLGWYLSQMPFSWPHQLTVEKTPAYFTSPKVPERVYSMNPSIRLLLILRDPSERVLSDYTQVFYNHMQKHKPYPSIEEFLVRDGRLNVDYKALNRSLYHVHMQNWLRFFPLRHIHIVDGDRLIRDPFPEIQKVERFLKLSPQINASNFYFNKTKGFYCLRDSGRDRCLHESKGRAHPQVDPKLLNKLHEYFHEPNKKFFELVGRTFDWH
structure (smiles),measurement,setting,value
[Na+].[O-][Cl+2]([O-])[O-] [sodium chlorate],cell-surface CS-E expression,"Neu7 astrocytes [1]; doses as high as 25 mM, compared to 34",did not reduce CS-E levels to as large an extent
same,decrease in CS-E of secreted CSPGs,Neu7 astrocytes [2]; [14],31.6 ± 10.9%
same,increase in uCS of secreted CSPGs,Neu7 astrocytes [2]; [14],39.7 ± 15.6%
COc1cc(/C=C(\C#N)C(=O)Nc2ccc(Cl)cc2Cl)cc(Br)c1O [Compound 34],Relative Inhibition,Chst15 [3],1.35 ± 0.12
same,mode of inhibition,Chst15 [4]; CS-A substrate concentration varied,mixed mode of inhibition
same,Ki,"Chst15 [4]; CS-A substrate concentration varied, pseudo first-order PAPS concentration",1430 nM
same,Ki,"Chst15 [4]; PAPS concentration varied, fixed CS-A acceptor substrate (10 mM)",770 nM
same,mode of inhibition,"Chst15 [4]; PAPS concentration varied, fixed CS-A (10 mM)",competitive mode of inhibition
same,activity against Sult1c1,Sult1c1,no activity
same,IC50,Chst15 [5],2000 to 2500 nM
same,specificity for GAG sulfotransferases compared to cytosolic sulfotransferases,Chst15 [5]; GAG vs cytosolic sulfotransferases,8- to 18 fold
same,IC50,[6],2000 to 2500 nM
same,IC50,[7],2000 to 2500 nM
same,IC50,[8],2000 to 2500 nM
same,IC50,Sult1e1,19000 to 42000 nM
same,IC50,Sult2b1a,19000 to 42000 nM
same,IC50,Sult2b1b,19000 to 42000 nM
same,effect of pre-incubation time on Chst15 inhibition,Chst15 [9]; inhibitor pre-incubated with Chst15 for various lengths of time,Longer pre-incubation times lead to greater inhibition of the enzyme
same,Chst15 activity in ten-fold dilution experiments,Chst15 [9]; up to 100 μM of 34,rapidly restored
same,cell-surface CS-E expression,Neu7 astrocytes [1]; 10 μM or 25 μM,"significant, dose-dependent decrease"
same,CS-E expression,NIH3T3 fibroblasts,significant loss of CS-E expression
same,inhibition at 25 µM,"Neu7 astrocytes [2]; Astrocyte, read-out: reduction in the CS-E sulfation motif on secreted CSPGs",67.8 ± 10.9%
same,neurite crossing of CSPG boundary,DRG neurons,crossed more freely
same,stability in liver microsomes based on intrinsic clearance,[10],good stability
same,stability in liver microsomes based on intrinsic clearance,[11],good stability
same,stability in liver microsomes based on intrinsic clearance,[12],good stability
same,clearance,[13],21 mL/min/kg
same,half-life,[13],1.6 h
